# Laboratory results as given in ChEMBL document CHEMBL3297671, “Identification and bioactivity of 3-epi-xestoaminol C isolated from the New Zealand brown alga Xiphophora chondrophylla” (J Nat Prod, 2014).
# Activity calls are given as the source filed them. No cut-off for these calls is given here.
# Legend:
# Staphylococcus aureus [1] = assay: Antimicrobial activity against Staphylococcus aureus ATCC 25923 after 16 hrs by serial dilution method; assay type: functional, organism-based; conditions: ATCC 25923, 16 h
# [2] = Cytotoxicity against human HEK cells after 48 hrs by MTT assay; assay type: functional, cell-based; conditions: HEK293, 48 h
# Staphylococcus aureus [3] = assay: Antimicrobial activity against Staphylococcus aureus ATCC 25923 assessed as compound level causing less than 2% growth after 16 hrs by serial dilution method; assay type: functional; conditions: ATCC 25923, 16 h
# In short: (§1)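 Values are read from dose-response curves. No IC50 is calculated where the curve is too steep.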
# HL-60 [4] = assay: Cytotoxicity against human HL60 cells after 48 hrs by MTT assay; assay type: functional, cell-based; conditions: HL-60, 48 h
# [5] = Cytotoxicity against human HEK cells assessed as compound level causing less than 2% growth after 48 hrs by MTT assay; assay type: functional, HEK293
# HL-60 [6] = assay: Cytotoxicity against human HL60 cells assessed as compound level causing less than 2% growth after 48 hrs by MTT assay; assay type: functional
# Saccharomyces cerevisiae [7] = assay: Antimicrobial activity against Saccharomyces cerevisiae assessed as compound level causing less than 2% growth after 16 hrs by serial dilution method; assay type: functional; in short: as §1
# Escherichia coli [8] = assay: Antimicrobial activity against Escherichia coli ATCC 25922 assessed as compound level causing less than 2% growth after 16 hrs by serial dilution method; assay type: functional; conditions: ATCC 25922, 16 h
# Saccharomyces cerevisiae [9] = assay: Antimicrobial activity against Saccharomyces cerevisiae after 16 hrs by serial dilution method; assay type: functional, organism-based; in short: as §1
# Pseudomonas aeruginosa [10] = assay: Antimicrobial activity against Pseudomonas aeruginosa PAO1 assessed as compound level causing less than 2% growth after 16 hrs by serial dilution method; assay type: functional
# Pseudomonas aeruginosa [11] = assay: Antimicrobial activity against Pseudomonas aeruginosa PAO1 after 16 hrs by serial dilution method; assay type: functional, organism-based
# Escherichia coli [12] = assay: Antimicrobial activity against Escherichia coli ATCC 25922 after 16 hrs by serial dilution method; assay type: functional, organism-based; conditions: ATCC 25922, 16 h
Structure (SMILES),IC50 (Staphylococcus aureus [1]),IC50 [2],MIC (Staphylococcus aureus [3]),IC50 (HL-60 [4]),MIC [5],MIC (HL-60 [6]),MIC (Saccharomyces cerevisiae [7]),MIC (Escherichia coli [8]),IC50 (Saccharomyces cerevisiae [9]),MIC (Pseudomonas aeruginosa [10]),IC50 (Pseudomonas aeruginosa [11]),IC50 (Escherichia coli [12]),"MIC (Pseudomonas aeruginosa [10]; PAO1, 16 h)","IC50 (Pseudomonas aeruginosa [11]; Pseudomonas aeruginosa, PAO1, 16 h, read-out: IC50)"
CCCCCCCCCCC[C@H](O)[C@H](C)N,17 µM,18 µM,65.1 µM,8.8 µM,32.7 µM,32.7 µM,inactive,32.6 µM,17.1 µM,inactive,Not Active,–,–,–
C[C@@H]1C[C@@H]([C@H](O)CC2CC(=O)NC(=O)C2)C(=O)[C@@H](C)C1 [CYCLOHEXIMIDE],–,–,–,–,–,–,1 µM,–,0.04 µM,–,–,–,–,–
CN(C)[C@@H]1C(O)=C(C(N)=O)C(=O)[C@@]2(O)C(O)=C3C(=O)c4c(O)cccc4[C@@](C)(O)[C@H]3C[C@@H]12 [TETRACYCLINE],5.7 µM,–,62.5 µM,–,–,–,–,≥ 500 µM,–,–,–,26.4 µM,> 500 µM,143 µM
